Bioassay records from PubChem BioAssay.
SR-BI HDL uptake: inhibitors of mouse SR-BI mediated HDL lipid uptake; Q61009; ldlA[mSR-BI] CHO cells, DiI-HDL uptake fluorescence, 3 h; inhibition, % at 12.5 µM; 320,000 tested, 0.96% active; AID 488896;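 active means mean replicate inhibition of at least 70% and a set share of replicates each scoring 70 or more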;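 further: 0% = median of neutral control wells and 100% = median of positive control wells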
SR-BI uptake up: activators of SR-BI mediated HDL lipid uptake; CHO ldlA[mSR-BI] cells, DiI-HDL uptake fluorescence, 3 h; 100 = double the neutral-control signal; activation, % at 12.5 µM; 320,000 tested, 0.096% active; AID 504775;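 active means mean replicate activation of at least 60% and every replicate at or above 60%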;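 further: 0% = median plate neutral-control signal and 100% = twice that signal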
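Material: SR-BI-overexpressing, LDLR-lacking CHO cells | Dosing: Single compound concentration, delivered by pin transfer | Probe or stimulus: Labelled HDL, 10 µg/mL | Signal: Bottom-read cell fluorescence after medium removal, ex 550/em 595 nm | Schedule: 3 h, 37 °C | Evaluation: HDL uptake via cellular fluorescence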
AHR act: activators of human aryl hydrocarbon receptor; P35869; AHR-responsive luciferase reporter cells, luminescence; activation, % at 5 µM; 320,000 tested, 2.5% active; AID 2796; in the data active means activation above about 47%;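 further: 0% = vehicle wells and 100% = reference agonist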
ABCB6 inh MLPCN: inhibitors of human ABC transporter ABCB6. Q9NP58. K562-ABCB6 porphyrin accumulation, flow cytometry, 1 h; stronger effect = lower value. fluorescence ratio to DMSO, % at 10 µM. 360,000 tested, 0.19% active. AID 602162;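 active means fluorescence ratio to DMSO below 75%, the collection mean minus 3 SD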;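 further: signal is porphyrin accumulated inside mitochondria; 100% equals median channel fluorescence of DMSO control wells; lower ratio means ABCB6 inhibition with less porphyrin fluorescence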
HIF act: HIF pathway transcriptional activation | U2OS HRE-luciferase reporter, luminescence; normalized: DMSO 0%, desferrioxamine 100% | 300,000 tested, 0.32% active | AID 1910 | activation, % at 7.5 µM (by protocol);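 active means mean activation of at least 10% of the iron chelator positive control signal, with at least half of replicates also reaching 10%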
FXN GAA850 act: increases GAA850 frataxin promoter reporter activity. AID 540364. 360,000 tested, 0.56% active. HEK293 lucGAA850 FXN promoter luciferase reporter, 24 h; percent of 10 µM SAHA response. activation, % at 6 µM;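 active means activation above the average of all compounds screened plus 3 SD, cutoff fixed separately per campaign, cut at about 7.5% in these data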;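 further: 0% = DMSO wells and 100% = 10 µM SAHA wells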
AHR act confirm: human AHR activation, confirmation | shares compounds with AHR act | activation, % at 9 µM | 2,300 tested, 87% active | AID 2845 | human cells, AHR-responsive luciferase reporter, luminescence; in the data active means activation above about 49%;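 further: HepG2 hepatoma cells carrying a DRE-driven firefly luciferase reporter; 0% = vehicle wells and 100% = reference agonist wells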
PXR counter: activates human PXR in AHR activator counter-screen. AID 434939. shares compounds with AHR act. cell-based PXR reporter, luciferase luminescence. 2,300 tested, 88% active. activation, % at 11.6 µM; in the data active means activation above about 11%;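 further: human hepatoma DPX-2 cells expressing full-length human PXR; 0% = DMSO and 100% = reference agonist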
Target sequence (O75469 whole entry, looked up): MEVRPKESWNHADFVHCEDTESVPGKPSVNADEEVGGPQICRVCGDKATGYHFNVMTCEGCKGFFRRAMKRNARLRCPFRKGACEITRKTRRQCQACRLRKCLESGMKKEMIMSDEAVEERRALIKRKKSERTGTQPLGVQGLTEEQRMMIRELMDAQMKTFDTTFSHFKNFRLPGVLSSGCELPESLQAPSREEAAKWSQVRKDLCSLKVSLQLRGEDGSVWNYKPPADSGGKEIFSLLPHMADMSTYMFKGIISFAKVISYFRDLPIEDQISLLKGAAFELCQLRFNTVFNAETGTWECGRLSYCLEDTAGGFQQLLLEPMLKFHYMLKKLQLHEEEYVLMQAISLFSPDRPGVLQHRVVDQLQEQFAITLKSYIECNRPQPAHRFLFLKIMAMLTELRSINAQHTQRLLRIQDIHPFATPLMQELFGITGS
Numbers without * were called inactive. Hits are enriched below; roughly 3.9% of the tested compounds scored in any of these assays.

Cc1cc(SCC(=O)c2cccs2)nc2ccccc12 was read as SR-BI HDL uptake -4, SR-BI uptake up 4, AHR act 99*, ABCB6 inh MLPCN 108, HIF act 1, FXN GAA850 act 1, AHR act confirm 103* and PXR counter 155*.
O=C(Cc1ccccc1)NCCSCc1ccco1 was read as AHR act -2, ABCB6 inh MLPCN 105, HIF act 0 and FXN GAA850 act 4.
Screening CCOC(=O)CCCCCN(Cc1ccccc1)S(=O)(=O)c1ccc([N+](=O)[O-])cc1 returned SR-BI HDL uptake 37, SR-BI uptake up -37, AHR act 92*, ABCB6 inh MLPCN 96, HIF act 0, FXN GAA850 act 0, AHR act confirm 2 and PXR counter 27*.
For Cc1ccc(C(=O)Cn2cnc3ccccc3c2=O)cc1 the results were SR-BI HDL uptake -21, SR-BI uptake up 21, AHR act 8, ABCB6 inh MLPCN 98 and FXN GAA850 act 2.
`CCc1nc2oc3ccccc3c(=O)c2c(=O)n1CCOC` gave SR-BI HDL uptake -21, SR-BI uptake up 21, AHR act 19, ABCB6 inh MLPCN 99, HIF act 0 and FXN GAA850 act 1.
Screening CC1CCCCN1S(=O)(=O)c1ccc([N+](=O)[O-])cc1 (centres undefined) returned SR-BI HDL uptake -20, SR-BI uptake up 20, AHR act 1, ABCB6 inh MLPCN 95, HIF act -2 and FXN GAA850 act 1.
Screening Cc1nn(-c2ccc(Cl)cc2)c2[nH]c(=O)c(CNCc3ccc4c(c3)OCO4)cc12 returned SR-BI HDL uptake 30, SR-BI uptake up -30, AHR act 88*, ABCB6 inh MLPCN 101, HIF act -3, FXN GAA850 act 4, AHR act confirm 83* and PXR counter 36*.
For C(=C\c1ccccc1)/C=N/Nc1nc(N2CCCCC2)nc(N2CCCCC2)n1 the results were SR-BI HDL uptake -5, SR-BI uptake up 5, AHR act -2, ABCB6 inh MLPCN 96, HIF act 0 and FXN GAA850 act -1.
For FC(F)(F)c1nnc2c(Sc3ccccc3)nc3ccccc3n12 the results were SR-BI HDL uptake 37, SR-BI uptake up -37, AHR act 16, ABCB6 inh MLPCN 110, HIF act 1 and FXN GAA850 act 1.
Screening Cc1cc(C)c2c(C)c(C(=O)NCc3ccncc3)oc2c1 returned SR-BI HDL uptake 21, SR-BI uptake up -21, AHR act 83*, ABCB6 inh MLPCN 93, HIF act 0, FXN GAA850 act 1, AHR act confirm 73* and PXR counter 24*.
Screening O=C(Nc1nccs1)c1sc2cc(Cl)ccc2c1Cl returned SR-BI HDL uptake 11, SR-BI uptake up -11, AHR act 80*, ABCB6 inh MLPCN 96, HIF act 6, FXN GAA850 act 0, AHR act confirm 110* and PXR counter 18*.
Cc1ccc(NCc2nc3ccccc3n2C)cc1 was read as SR-BI HDL uptake -26, SR-BI uptake up 26, AHR act 80*, ABCB6 inh MLPCN 104, HIF act 3, FXN GAA850 act 6, AHR act confirm 66* and PXR counter 12*.
`CCOc1ccc(/C=N/NC(=O)c2ccccc2NC(=O)c2ccc(OC)cc2)cc1` gave SR-BI HDL uptake 38, SR-BI uptake up -38, AHR act 106*, ABCB6 inh MLPCN 105, HIF act 2, FXN GAA850 act 4, AHR act confirm 13 and PXR counter 31*.
`O=S(=O)(Nc1cc(Sc2ncn[nH]2)c(O)c2ccccc12)c1ccccc1` gave SR-BI HDL uptake 39, SR-BI uptake up -39, ABCB6 inh MLPCN 104 and FXN GAA850 act -15.
For O=c1c2ccccc2cnn1-c1ccc(Br)cc1 the results were SR-BI HDL uptake -6, SR-BI uptake up 6, AHR act 136*, ABCB6 inh MLPCN 96, HIF act 1, FXN GAA850 act 1, AHR act confirm 109* and PXR counter 38*.
`O=C(Nc1cccc(S(=O)(=O)N2CCCCCC2)c1)c1ccc2c(c1)OCO2` gave SR-BI HDL uptake 42, SR-BI uptake up -42, AHR act 82*, ABCB6 inh MLPCN 93, HIF act 0, FXN GAA850 act 0, AHR act confirm 62* and PXR counter 164*.
For Cc1cccc(N2C(=O)CC(Sc3nc(C)c4c(n3)CCCC4)C2=O)c1 (centres undefined) the results were SR-BI HDL uptake 5, SR-BI uptake up -5, AHR act -3, ABCB6 inh MLPCN 97, HIF act 0 and FXN GAA850 act 2.
For O=S(=O)(Nc1ccccc1)c1ccc(-c2csnn2)cc1 the results were SR-BI HDL uptake 0, SR-BI uptake up 0, AHR act 1, ABCB6 inh MLPCN 107, HIF act -1 and FXN GAA850 act 1.
For C#CCn1c2ccccc2c2nc3ccccc3nc21 the results were SR-BI HDL uptake -11, SR-BI uptake up 11, AHR act 88*, ABCB6 inh MLPCN 92, HIF act 1, FXN GAA850 act 6, AHR act confirm 191* and PXR counter 49*.
For CCCCC(=O)NC(c1ccccc1Cl)c1c(O)ccc2ccccc12 (centres undefined) the results were SR-BI HDL uptake -10, SR-BI uptake up 10, AHR act 0, ABCB6 inh MLPCN 99, HIF act 0 and FXN GAA850 act 0.
For c1ccc(COCCCn2cc(-c3ccccc3)nn2)cc1 the results were SR-BI HDL uptake -16, SR-BI uptake up 16, AHR act -1, ABCB6 inh MLPCN 107, HIF act 0 and FXN GAA850 act 0.
`Cc1cc(-c2n[nH]c(=S)n2/N=C/c2sccc2C)n[nH]1` gave SR-BI HDL uptake 8, SR-BI uptake up -8, AHR act 112*, ABCB6 inh MLPCN 86, HIF act 0, FXN GAA850 act 0, AHR act confirm 91* and PXR counter 25*.
Cn1cc(/C=C2\SC(=O)N(c3ccc(O)cc3)C2=O)c2ccccc21 was read as SR-BI HDL uptake 42, SR-BI uptake up -42, AHR act -9, ABCB6 inh MLPCN 94, HIF act 1 and FXN GAA850 act -3.
`COC(=O)C1CCN(C(=O)CN2C(=O)c3ccccc3S2(=O)=O)CC1` gave SR-BI HDL uptake -10, SR-BI uptake up 10, AHR act 1, ABCB6 inh MLPCN 97, HIF act 1 and FXN GAA850 act -1.
